Source: PubChem BioAssay (Sanford-Burnham Center for Chemical Genomics)
The list is a sample of the results.
Apaf-1 act: activators of human Apaf-1 apoptosome, primary screen, biochemical, DEVD-Rh110 fluorescence, uHTS; 330,000 tested, 0.31% active; AID 489031, 2010; Apoptotic protease-activating factor 1 (Homo sapiens), O14727; activity change, negative = activation, % at 20 µM; Apaf-1 apoptosome caspase-3 activation; active compounds read low;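 active means activity change at or below -40% at 20 µM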
Target sequence (O14727 whole entry, looked up): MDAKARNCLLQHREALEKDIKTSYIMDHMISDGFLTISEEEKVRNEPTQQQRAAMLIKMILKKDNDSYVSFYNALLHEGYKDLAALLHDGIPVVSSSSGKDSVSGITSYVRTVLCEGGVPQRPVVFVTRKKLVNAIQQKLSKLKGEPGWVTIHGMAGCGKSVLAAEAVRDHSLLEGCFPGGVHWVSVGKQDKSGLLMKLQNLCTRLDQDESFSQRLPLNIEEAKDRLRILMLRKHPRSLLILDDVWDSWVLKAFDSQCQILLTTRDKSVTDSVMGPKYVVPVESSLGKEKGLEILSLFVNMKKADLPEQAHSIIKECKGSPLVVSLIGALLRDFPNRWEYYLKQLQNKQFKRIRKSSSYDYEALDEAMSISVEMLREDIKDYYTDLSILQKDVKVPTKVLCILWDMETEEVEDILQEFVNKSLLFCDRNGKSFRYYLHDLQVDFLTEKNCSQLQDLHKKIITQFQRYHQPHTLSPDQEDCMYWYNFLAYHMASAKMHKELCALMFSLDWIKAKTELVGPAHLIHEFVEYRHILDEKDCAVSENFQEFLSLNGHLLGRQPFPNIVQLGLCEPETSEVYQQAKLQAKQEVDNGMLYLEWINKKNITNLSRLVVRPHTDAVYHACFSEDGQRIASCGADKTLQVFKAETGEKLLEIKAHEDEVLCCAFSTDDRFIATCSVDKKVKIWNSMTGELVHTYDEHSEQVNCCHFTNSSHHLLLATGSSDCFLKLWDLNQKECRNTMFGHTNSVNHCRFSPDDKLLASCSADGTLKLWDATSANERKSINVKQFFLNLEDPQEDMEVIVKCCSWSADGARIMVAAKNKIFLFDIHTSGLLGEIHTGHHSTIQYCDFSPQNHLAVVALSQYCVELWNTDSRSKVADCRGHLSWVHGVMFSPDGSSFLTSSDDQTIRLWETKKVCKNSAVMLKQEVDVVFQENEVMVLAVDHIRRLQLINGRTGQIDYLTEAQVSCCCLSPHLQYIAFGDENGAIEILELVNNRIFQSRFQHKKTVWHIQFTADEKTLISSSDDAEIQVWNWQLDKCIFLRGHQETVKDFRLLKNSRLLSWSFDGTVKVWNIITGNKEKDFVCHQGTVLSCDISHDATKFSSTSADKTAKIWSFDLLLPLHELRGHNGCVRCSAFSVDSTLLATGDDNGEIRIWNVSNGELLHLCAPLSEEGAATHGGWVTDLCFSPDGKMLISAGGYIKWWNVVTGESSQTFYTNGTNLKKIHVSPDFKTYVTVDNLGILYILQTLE
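Assay system – biochemical Apaf-1 apoptosome reconstitution · Medium – 20 mM HEPES buffer, pH 7.5, containing CHAPS and BSA · Incubation – 30 min preincubation, 50 min reaction, room temperature · Measured by – Caspase-3-released Rh110 fluorescence, 540 nm emission, 480 nm excitation · Read-out – Caspase-3 cleavage activity downstream of Apaf-1 activation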
Rh110 act interf: Rh110 fluorescence interference by putative Apaf-1 activators, confirmation, artefact control for Apaf-1 activator project, biochemical, 20 µM; shares compounds with Apaf-1 act; quenched caspase reaction, Ex480/Em540; fluorescence interference (activity change), % at 20 µM, hits read low; 980 tested, under 10 active; AID 504616, 2011;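 active means mean activity change at or below -40% when tested at 20 µM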
Apaf-1 act conf: Apaf-1 activators, single-dose retest, confirmation, biochemical, fluorescence, DEVD-Rh110, 20 µM; shares compounds with Apaf-1 act; reconstituted apoptosome caspase-3 activity; active compounds read low; activity change, negative = activation, % at 20 µM; 980 tested, 5% active;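 active means mean activity change at or below -40%, meaning activation of 40% or more, at 20 µM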
Fluor interf act: fluorescence interference of Apaf-1 activator hits, dose response, artefact control for Apaf-1 activator project | shares compounds with Apaf-1 act | fluorescence interference counterscreen, Apaf-1 activator assay | EC50, µM | 55 tested, under 10 active; call rule not given here
Active calls of the source: *; / = no result shown.

SMILES	Apaf-1 act	Rh110 act interf	Apaf-1 act conf	others
c1coc(-c2nnc(-c3ccco3)nn2)c1	84	/	/
CC(C)(C)c1cc(C(=O)N/N=C/c2ccc(-c3ccccc3[N+](=O)[O-])o2)n[nH]1	42	/	/
c1ccc(C(c2nnnn2C2CCCCC2)N2CCc3ccccc3C2)nc1 (configuration not stated)	64	/	/
Cc1cc(C)cc(NC(=O)C2CCN(S(C)(=O)=O)CC2)c1	-67*	1	0
COc1ccc(N2C(=O)[C@@H]3[C@H](C2=O)[C@H]2c4ccccc4C=CN2[C@@H]3C(=O)Nc2ccccc2)cc1	67	/	/
O=C(Nc1ccccn1)c1ccc2ccccc2c1O	45	/	/
CCOC(=O)CC1C(=O)NCCN1C(=O)c1sc2ccccc2c1Cl (configuration not stated)	-260*	-2	12
CCN(CC)CCOC(=O)c1ccc(N/C=C(/C#N)c2nc(-c3cccc(OC)c3)cs2)cc1	55	/	/
O=C(Cc1cc(=O)[nH][nH]1)N/N=C/c1c(Cl)cccc1Cl	64	/	/
Cc1c(C(=O)N(C)CCOc2ccccc2)oc2c(Cl)cccc12	45	/	/
CC(C(=O)NC(=O)NC1CCCCC1)N(C)CC(=O)Nc1ccc(F)c(F)c1F (configuration not stated)	46	/	/
c1ccc(-c2cn3nc4c(nc3n2)CCCC4)cc1	57	/	/
O=C1CC(N2CCOCC2)=NN1c1ccc([N+](=O)[O-])cc1	94	/	/
CCOC(=O)C1=C(CN2CCN(c3ccc(F)cc3)CC2)NC(=O)NC1c1cccs1 (configuration not stated)	41	/	/
O=C1C(NS(=O)(=O)c2cccs2)=C(N2CCN(Cc3ccccc3)CC2)C(=O)c2ccccc21	51	/	/
O=C(NCc1ccccn1)c1cccc(NS(=O)(=O)c2cccc(F)c2)c1	-43*	0	9
O=C(COC(=O)Cc1ccsc1)Nc1ccc(F)cc1Cl	-52*	-7	10
NC(=O)/C(=C/c1ccc2c(c1)OCO2)NC(=O)c1ccco1	-44*	1	1
CC(=O)N1CCN(C(=S)NC(=O)C23CC4CC(CC(C4)C2)C3)CC1	48	/	/
CN1CCN(c2ccccc2NC(=O)c2ccc(-c3ccc(Cl)c(Cl)c3)o2)CC1	46	/	/
c1ccc(CC2CCN(c3nc4ccccc4n4nnnc34)CC2)cc1	58	/	/
C#CCOCCOCCOCCNc1nc(N2CCN(C(=O)CCCCCCCCCCNC(=O)[C@H](CCCCN)n3cc(CCO)nn3)CC2)nc(N2CCN(C(=O)CCCCCCCCCCNC(=O)[C@H](CCCN=C(N)N)n3cc(C[C@@H](C)CC)nn3)CC2)n1	78	/	/
Cc1ccc2oc(=O)cc(CN3CC(C)OC(C)C3)c2c1 (configuration not stated)	-66*	11	8
COc1ccc(N2CCN(C(=O)c3ccc(COc4ccc5c(C)cc(=O)oc5c4)cc3)CC2)cc1	58	/	/
CCC[C@@H](CN1CCC[C@H]1CN1C(N)=NC[C@@H]1Cc1ccccc1)N1C[C@@H](Cc2ccccc2)N(CCCC2CCCC2)C1=N	70	/	/
SMILES	Apaf-1 act	Rh110 act interf	Apaf-1 act conf	others
COC(C[C@H]1O[C@@H]1C(=O)[C@H](C)OCc1ccccc1)OC	48	/	/
O=C(NCC1CCCO1)c1ccc(Br)s1 (configuration not stated)	-522*	0	11
N#Cc1nc(-c2ccc(OCc3ccc(Cl)cc3)cc2)oc1N1CCC(C(N)=O)CC1	-82*	2	-96*	Fluor interf act=>100
CCCN(CC(=O)Nc1ccccc1C)C(=O)C1CCCN(C(=O)c2ccc(Cl)cc2)C1 (configuration not stated)	48	/	/
CCC(=O)OCCNc1cc(Sc2nc3ccccc3s2)c2nonc2c1[N+](=O)[O-]	46	/	/
CN(CCO)c1nc(N)c2c(N)nc3c(c2c1C#N)CC(=O)N3Cc1cccs1	77	/	/
O=C(CCS(=O)(=O)c1ccc(Br)cc1)NCc1ccco1	-88*	9	-51*	Fluor interf act=>100
CCOc1cc(N(CC)CC)ccc1/C=C(/C#N)c1nc2ccccc2[nH]1	-46*	-2	17
CCOC(=O)c1ccc(N2CSC3=C(C#N)C(c4ccc(OC)cc4OC)CC(=O)N3C2)cc1 (configuration not stated)	50	/	/
CCC(CC)c1nnc(NC(=O)CN2C(=O)c3ccccc3C2=O)s1	87	/	/
COn1c2c(c3c4nonc4ccc31)CCCC2	47	/	/	Fluor interf act=>100
COc1cccc(-c2cc(C(F)(F)F)n3nc(N)nc3n2)c1	-44*	-11	10
COc1ccc(S(=O)(=O)NNC(=O)c2cc3c4ccccc4n(C)c3s2)cc1	-407*	-3	14
O=C(NC1CCS(=O)(=O)C1)Oc1ccccc1 (configuration not stated)	51	/	/
COc1cccc(C(c2c(C)[nH]n(-c3ccccc3)c2=O)c2c(C)[nH]n(-c3ccccc3)c2=O)c1OC	97	/	/
CC(C)=CCc1c(O)c(CC=C(C)C)c2c(c1O)C(=O)CC(c1ccc(O)cc1)O2 (configuration not stated)	-150*	16	23
C#CCOCCOCCOCCNc1nc(N2CCN(C(=O)CCCCCCCCCCNC(=O)Cn3cc(C[C@@H](C)O)nn3)CC2)nc(N2CCN(C(=O)CCCCCCCCCCNC(=O)[C@@H](CCC(=O)O)n3cc(CCCCCN)nn3)CC2)n1	52	/	/
COc1ccc(C[C@H]2CN3C(=NC[C@@H]3Cc3ccccc3)N2C[C@H](C)NC(=O)CCC2CCCCC2)cc1	52	/	/
O=C1C=C(Nc2ccccc2O)c2ccccc2C1=O	96	/	/
CCOc1ccc(-c2nnc(-c3ccncc3)o2)cc1	-421*	5	11
Cc1ccc(C(=O)N/N=C/c2ccc(-c3ccc(Br)cc3[N+](=O)[O-])o2)o1	42	/	/
Cc1ccc(-n2nc3ccc(N)cc3n2)cc1C	80	/	/
Oc1ccc(C[C@@H]2CNCCN2CCC23CC4CC(CC(C4)C2)C3)cc1	47	/	/
CCCCc1nc(C(N)=O)c2[nH]c(=O)n(-c3ccc(OCC)cc3)c2n1	-157*	0	9
CC(=O)Nc1ccc(S(=O)(=O)NC2=C(N3CCN(c4ccc(F)cc4)CC3)C(=O)c3ccccc3C2=O)cc1	64	/	/
SMILES	Apaf-1 act	Rh110 act interf	Apaf-1 act conf	others
CCCCCc1ccc(OCCCC[n+]2ccccc2)c(CCCCC)c1	59	/	/
COc1ccc(CCNC(=O)CSc2nnc(C(C)N(C)C)n2Cc2ccccc2)cc1OC (configuration not stated)	-60*	22	15
Cc1cc(C(=O)COc2cccc3cccnc23)c(C)n1C	53	/	/
c1nc(NCC2(N3CCOCC3)CCCCC2)c2ccsc2n1	-313*	7	15
c1ccc(CN(CC2=NCCN2)c2ccccc2)cc1	-4	/	/
O=C(Nc1nc(-c2ccccc2)cs1)c1ccc(N2CCOCC2)c([N+](=O)[O-])c1	-46*	-4	7
CC(C)[C@@H]1CN=C(N)N1C[C@@H]1CCCN1C[C@H](C)N1C[C@@H](Cc2ccccc2)N(CCc2ccc(Cl)c(Cl)c2)C1=N	54	/	/
C=C[C@@H]1CN2CCC1C[C@@H]2[C@@H](O)c1ccnc2ccc(OC)cc12 (some centres not stated)	1	/	/
CCn1nc(C)c(NC(=O)CCSc2nc(-c3ccco3)cc(C(F)(F)F)n2)c1C	-246*	-2	16
O=C1CC(=Nc2ccccc2)NN1c1ccccc1	66	/	/
Cc1cc(=O)n(-c2ccc3ccccc3n2)[nH]1	86	/	/
S=c1[nH]nc(-c2ccncc2)n1/N=C/c1cn(-c2ccccc2)nc1-c1ccc(Cl)cc1	-59*	-1	-19
N#CC(c1nc2ccccc2nc1N1CCCC1)S(=O)(=O)c1ccccc1 (configuration not stated)	64	/	/
